Results on four molecules are retold here after ChEMBL document CHEMBL1128448, “Synthesis and antifungal activity of new azole derivatives containing an N-acylmorpholine ring” (1995).

Values after ≈ are worked out from the molar mass of the structure shown.

Experiment [1] relates to Mus sp. In words: In vivo evaluation of % survival rate after peroral administration on 9th day at dose 1 mg/kg. Conditions: route oral, 1 mg/kg. In kind it is functional.
A further experiment concerns Kluyveromyces marxianus. In words: In vitro evaluation of minimum inhibitory concentration against Candida pseudotropicalis 13. In kind it is functional. A digest of the protocol: (§1)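 Stocks are 800 μg/mL in 50% ethanol. Each plate gets 10 μL of inoculum at 10^5 cfu/mL. Incubation at 25 °C, 48 h for yeasts and 120 h for dermatophytes and molds. Organisms are ATCC strains or clinical isolates.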

The test system of experiment [2] is Mus sp. Kind of experiment: In vivo evaluation of % survival rate after peroral administration on 3rd day at dose 1 mg/kg. In kind it is functional. Conditions: route oral, 1 mg/kg.
The test system of experiment [3] is Rattus norvegicus. In words: In vivo evaluation of antifungal activity against vaginal candidosis in rat at dose 0.25 mg/kg on 15th day. In kind it is functional. In short, it runs like this: (§2)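 Groups of 10 female Wistar rats given estradiol 25 mg/kg sc on day -5, infected intravaginally with C. albicans by sterile swab on day 0; infection confirmed on day 3 by swab culture (TSB, then Sabouraud agar). Oral dosing once daily on days 3, 4, 5; vehicle controls. Vaginal swabs cultured on days 10 and 15; read-out % cured (culture-negative).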

Experiment [4] has as its system Rattus norvegicus. In words: In vivo evaluation of antifungal activity against vaginal candidosis in rat at dose 0.5 mg/kg on 10th day. In kind it is functional. A digest of the protocol: (§3)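 Female Wistar rats, 10 per group, received estradiol 25 mg/kg sc on day -5. On day 0 they were infected intravaginally with C. albicans by sterile swab. Infection was confirmed on day 3 by culturing the swab in TSB and then on Sabouraud agar. Oral dosing was once daily on days 3, 4 and 5; controls got vehicle only. Vaginal swabs taken on days 10 and 15 were cultured and read the next day.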

Experiment [5] relates to Rattus norvegicus. Kind of experiment: In vivo evaluation of antifungal activity against vaginal candidosis in rat at dose 0.5 mg/kg on 15th day. In kind it is functional. In short, it runs like this:
as §3

The test system of experiment [6] is Candida albicans. Kind of experiment: In vivo evaluation of minimum inhibitory concentration against Candida albicans 60. In kind it is functional. A digest of the protocol: (§4)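 Broth macrodilution MIC following NCCLS M27-P, in RPMI-1640 buffered with 0.165 M MOPS. Fluconazole was dissolved in water and other drugs in DMSO. C. parapsilosis ATCC 22019 served as the reference strain in every run. MIC was the lowest concentration giving turbidity at or below the 80% inhibition standard.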

For experiment [7], the system named is Mus sp. Kind of experiment: In vivo evaluation of % survival rate after peroral administration on 5th day at dose 1 mg/kg. In kind it is functional. To be noted: route oral, 1 mg/kg.
The subject of experiment [8] is Candida albicans. In words: In vitro evaluation of minimum inhibitory concentration against Candida albicans 76. In kind it is functional. In short, it runs like this:
as §1

Experiment [9] concerns Mus sp. Kind of experiment: In vivo evaluation of % survival rate after peroral administration on 7th day at dose 1 mg/kg. In kind it is functional. To be noted: route oral, 1 mg/kg.
For experiment [10], the system named is Rattus norvegicus. In words: In vivo evaluation of antifungal activity against vaginal candidosis in rat at dose 0.25 mg/kg on 10th day. In kind it is functional. In short, it runs like this:
as §2

In experiment [11] the test system is Candida albicans. Kind of experiment: In vivo evaluation of minimum inhibitory concentration against Candida albicans 76. In kind it is functional. In short, it runs like this: as §4
The subject of experiment [12] is Mus sp. In words: In vivo evaluation of % survival rate after peroral administration on 9th day at dose 2.5 mg/kg. In kind it is functional. To be noted: Mus sp., po.
The subject of a further experiment is Pichia kudriavzevii. In words: In vitro evaluation of minimum inhibitory concentration against Candida krusei 70. In kind it is functional. Conditions: Pichia kudriavzevii; read-out: MIC. In short, it runs like this: as §1
A further experiment deals with Rhodotorula mucilaginosa. Kind of experiment: In vitro evaluation of minimum inhibitory concentration against Rhodotorula rubra 16. In kind it is functional. Conditions: Rhodotorula mucilaginosa; read-out: MIC. In short, it runs like this:
as §1

For the next experiment, the system named is Trichophyton rubrum. In words: In vitro evaluation of minimum inhibitory concentration against Trichophyton rubrum 90. In kind it is functional. To be noted: Trichophyton rubrum; read-out: MIC. In short, it runs like this:
as §1

The test system of the next experiment is Trichophyton benhamiae. Kind of experiment: In vitro evaluation of minimum inhibitory concentration against Trichophyton mentagrophytes 23. Conditions: Trichophyton benhamiae; read-out: MIC. In kind it is functional, Arthroderma benhamiae. In short, it runs like this: as §1
Another experiment has as its system Aspergillus flavus. Kind of experiment: In vitro evaluation of minimum inhibitory concentration against Aspergillus flavus 19. In kind it is functional. To be noted: Aspergillus flavus; read-out: MIC. A digest of the protocol: as §1
The next experiment has as its system Aspergillus niger. Kind of experiment: In vitro evaluation of minimum inhibitory concentration against Aspergillus niger 18. In kind it is functional. Conditions: Aspergillus niger; read-out: MIC. A digest of the protocol: as §1
For another experiment, the system named is Nannizzia gypsea. Kind of experiment: In vitro evaluation of minimum inhibitory concentration against Microsporum gypseum 22. In kind it is functional. To be noted: Nannizzia gypsea; read-out: MIC. In short, it runs like this:
as §1

Experiment [13] relates to Mus sp. In words: In vivo evaluation of % survival rate after peroral administration on 3rd day at dose 2.5 mg/kg. In kind it is functional. Conditions: Mus sp., po.
Another experiment deals with Candida parapsilosis. In words: In vitro evaluation of minimum inhibitory concentration against Candida parapsilosis 61. In kind it is functional. A digest of the protocol: as §1
Experiment [14] has as its system Meyerozyma guilliermondii. Kind of experiment: In vivo evaluation of minimum inhibitory concentration against Candida guilliermondii 26. To be noted: in the assay text read “In vitro” for “In vivo”. In kind it is functional. In short, it runs like this:
(§5)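 Agar dilution MIC. Inocula were 10^5 cfu/mL; 10 µL was spotted onto Kimmig's agar with 0.5% glycerol containing twofold drug dilutions (80 to 0.025 µg/mL). Drug stocks were 800 µg/mL in 50% ethanol. Plates were incubated at 25 °C, 48 h for yeasts and 120 h for molds and dermatophytes.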

The test system of experiment [15] is Aspergillus fumigatus. In words: In vitro evaluation of minimum inhibitory concentration against Aspergillus fumigatus 33. Conditions: Aspergillus fumigatus; read-out: MIC. In kind it is functional. A digest of the protocol:
as §1

Experiment [16] concerns Nakaseomyces glabratus. Kind of experiment: In vitro evaluation of minimum inhibitory concentration against Torulopsis glabrata 78. In kind it is functional. To be noted: Nakaseomyces glabratus; read-out: MIC. A digest of the protocol:
as §1

The test system of experiment [17] is Mus sp. Kind of experiment: In vivo evaluation of % survival rate after peroral administration on 7th day at dose 2.5 mg/kg. In kind it is functional. To be noted: Mus sp., po.
Experiment [18] concerns Mus sp. Kind of experiment: In vivo evaluation of % survival rate after peroral administration on 5th day at dose 2.5 mg/kg. In kind it is functional. Conditions: Mus sp., po.
A further experiment concerns Microsporum canis. In words: In vitro evaluation of minimum inhibitory concentration against Microsporum canis 47. To be noted: Microsporum canis; read-out: MIC. In kind it is functional. In short, it runs like this: as §1
Experiment [19] concerns Meyerozyma guilliermondii. Kind of experiment: In vitro evaluation of minimum inhibitory concentration against Candida guilliermondii 26. In kind it is functional. In short, it runs like this: as §1
Experiment [20] has as its system Candida albicans. In words: In vivo evaluation of minimum inhibitory concentration against Candida albicans 406. In kind it is functional. In short, it runs like this:
as §4

Experiment [21] has as its system Nakaseomyces glabratus. In words: In vivo Evaluation of minimum inhibitory concentration against Torulopsis glabrata 78. In kind it is functional. Conditions: in the assay text read “In vitro” for “In vivo”. A digest of the protocol: as §1
For the next experiment, the system named is Candida tropicalis. Kind of experiment: In vitro evaluation of minimum inhibitory concentration against Candida tropicalis 2.11. In kind it is functional. A digest of the protocol:
as §1

Experiment [22] relates to Aspergillus fumigatus. In words: In vivo evaluation of minimum inhibitory concentration against Aspergillus fumigatus 33. In kind it is functional. Conditions: in the assay text read “In vitro” for “In vivo”. In short, it runs like this: as §5
The mark [23] stands for this setting: Kluyveromyces marxianus, read-out: MIC.
Setting [24] is: Lodderomyces parapsilosis, read-out: MIC.
[25] abbreviates: Candida albicans, read-out: MIC.

A word on the MIC: it is the lowest concentration that inhibits growth of the organism. `C[C@H]1N(C(=O)c2ccc(C(F)(F)F)cc2)CC(=O)O[C@@]1(Cn1cncn1)c1ccc(F)cc1F`: the Survival amounted to 10% in the experiment with Mus sp. [1], 100% with Mus sp. [2], 100% in the experiment on Mus sp. [7] and 90% with Mus sp. [9]. The minimal inhibitory concentration (MIC) against Kluyveromyces marxianus came to 80 µg/mL (≈ 167 µM); against Candida albicans [6], 40 µg/mL (≈ 83.3 µM); in the experiment on Candida albicans [8], 80 µg/mL (≈ 167 µM). For the same molecule, the Cure rate in the experiment on Rattus norvegicus [3] is 0%; with Rattus norvegicus [4], 90%; in the experiment on Rattus norvegicus [5], 90%; with Rattus norvegicus [10] it was 10%.

In the case of `C[C@H]1N(C(=O)c2ccc(OCC(F)(F)F)cc2)CC(=O)O[C@@]1(Cn1cncn1)c1ccc(F)cc1F` (racemic), the MIC in the experiment with Candida albicans [11] is 80 µg/mL (≈ 157 µM); in the experiment with Kluyveromyces marxianus (setting [23]), 40 µg/mL (≈ 78.4 µM); in the experiment on Pichia kudriavzevii it was more than 80 µg/mL; in the experiment on Rhodotorula mucilaginosa, more than 40 µg/mL; with Trichophyton rubrum, more than 80 µg/mL; in the experiment with Trichophyton benhamiae, more than 80 µg/mL. The MIC (in the experiment with Aspergillus flavus; in the experiment with Aspergillus niger; with Nannizzia gypsea; in the experiment on Candida parapsilosis (setting [24]); in [14]; with Aspergillus fumigatus [15]) was more than 80 µg/mL in each case. For the same molecule, the MIC with Nakaseomyces glabratus [16] and with Microsporum canis was more than 80 µg/mL each time. For the same molecule, the survival at 2.5 mg/kg is 70% in the experiment with Mus sp. [12], 100% in the experiment with Mus sp. [13], 100% in the experiment on Mus sp. [17] and 100% in the experiment with Mus sp. [18].

`C[C@H]1N(C(=O)c2ccc(C(F)(F)F)cc2)CC(=O)O[C@@]1(Cn1cncn1)c1ccc(Cl)cc1Cl` (stereo in doubt; (+)-32a): the Survival in the experiment with Mus sp. [1], in the experiment with Mus sp. [2], in the experiment with Mus sp. [7] and in the experiment with Mus sp. [9] was 0% throughout. For the same molecule, the MIC (in experiment [19]; in the experiment with Kluyveromyces marxianus; with Candida albicans [20]; with Nakaseomyces glabratus [21]; with Candida albicans [6]; in the experiment with Candida tropicalis) was more than 80 µg/mL in each case. For the same molecule, the MIC against Candida parapsilosis and against Candida albicans [8] was more than 80 µg/mL throughout.

With `C[C@H]1N(C(=O)c2ccc(C(F)(F)F)cc2)CC(=O)O[C@@]1(Cn1cncn1)c1ccc(C(F)(F)F)cc1` (racemic), the survival at 2.5 mg/kg in the experiment with Mus sp. [12] was 10%; in the experiment on Mus sp. [13], 20%; in the experiment with Mus sp. [17], 10%; in the experiment with Mus sp. [18] it was 20%. For the same molecule, the minimal inhibitory concentration (MIC) is more than 80 µg/mL in [19] (Meyerozyma guilliermondii, read-out: MIC); 80 µg/mL (≈ 156 µM) with Kluyveromyces marxianus (setting [23]); more than 80 µg/mL with Pichia kudriavzevii; more than 80 µg/mL in the experiment with Rhodotorula mucilaginosa; more than 80 µg/mL in the experiment with Trichophyton rubrum; more than 80 µg/mL in the experiment with Trichophyton benhamiae. In addition, the MIC in the experiment on Aspergillus flavus is more than 80 µg/mL; in the experiment with Candida albicans [20] (setting [25]), more than 80 µg/mL; in the experiment with Aspergillus niger, more than 80 µg/mL; in the experiment with Nannizzia gypsea, more than 80 µg/mL; in the experiment on Candida albicans [6] (setting [25]), more than 80 µg/mL; in the experiment with Candida tropicalis (Candida tropicalis, read-out: MIC), more than 80 µg/mL. Moreover, the minimum inhibitory concentration (MIC) in the experiment with Candida parapsilosis (setting [24]), with Candida albicans [8] (setting [25]), against Aspergillus fumigatus [22], in the experiment on Nakaseomyces glabratus [16] and with Microsporum canis was more than 80 µg/mL each time.
